# Bioassay records: PubChem, several laboratories
# The sample as a whole holds a higher share of hits than the screen did.
# bCat KO growth: beta-catenin-lacking colon tumor cell growth suppression; 1.5% of 140,000 active; HCT116 beta-catenin knockout viability, CellTiter-Glo, 60 h; hits give low values; viability, % at 10 µM;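 active means viability at or under a set limit, the compound median less 4 SD, cut at about 6% in these data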
# HUVEC prolif 384: human endothelial cell proliferation inhibition | AID 648 | HUVEC proliferation, CellTiter-Glo luminescence, 72 h; hits give low values | viability, % at 10 µM (by protocol) | 1.1% of 86,000 active;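 active means viability at or below 30%; inactive means viability above 30%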
# HCT116 PTEN-null: growth suppressors of cells with PTEN tumor suppressor deletion; 1.2% of 140,000 active; viability, % at 10 µM; HCT116 PTEN-null viability, CellTiter-Glo, 60 h; hits give low values;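 active means viability at or below a set limit, 4 SD under the median of all tested compounds, cut at about 3.7% in these data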;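 further: PTEN knockout HCT116 line with beta catenin targeted HCT116 as companion control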
# Fibroblast inh: blocks proliferation of human lung fibroblasts; LL 47 human lung fibroblast viability, ATP luminescence; hits give low values; viability, % at 10 µM; 1.1% of 85,000 active; AID 719;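 active means viability at or below 50% in the single dose screen; inactive means viability above 50%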;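 further: compound exposure lasted 72 h before the ATP readout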
#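 Material: Human LL 47 lung fibroblast cells | Input: 1,150 cells/well | Buffer or medium: IMEM plus 15% FBS | Compound dosing: 0.1% DMSO in all compound wells | Times: Overnight cell rest, 72 h compound treatment at 37 °C | Signal: CellTiter-Glo luminescence measuring cellular ATP | Measure: % viability versus median cells-only luminescence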
# Phagocytosis inh: blocks phagocytosis by macrophages; J774A.1 macrophage IgG-bead phagocytosis, imaging; inhibition, % at 5 µM; 0.07% of 110,000 active; AID 1029;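 active means inhibition above the mean of the plate negative controls plus 5 SD, cut at about 13% in these data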;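 further: phagocytic index as fraction of beads internalized from green versus red external bead signal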
# H69AR growth 86K: growth inhibitors of human H69AR lung tumor cells | H69AR lung tumor viability, ATP luminescence, 72 h; hits give low values | viability, % at 10 µM | 6% of 85,000 active;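 active means viability at or below 40%; inactive means viability above 40%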;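 further: multidrug resistant small cell line overexpressing MRP-1 efflux transporter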
# A number is an active result; i = inactive; nt = not tested or not shown; [ ] = remark or other dose.
SMILES,bCat KO growth,HUVEC prolif 384,HCT116 PTEN-null,Fibroblast inh,Phagocytosis inh,H69AR growth 86K
Cc1ccc(OCC(=O)N2CCN(c3nnc(-c4ccccc4)c4ccccc34)CC2)cc1,i,i,i,i,i,i
C/C(=N\NC(=O)CN1CCOCC1)C(C)(C)C,i,nt,i,nt,i,nt
Cc1cc(N/N=C/c2ccc(O)c(C)c2O)nc(-c2ccccc2O)n1,1.7,nt,1.8,nt,i,nt
Cc1ccccc1OCc1nc2ccccc2c(=O)n1/N=C/c1cn[nH]c1-c1ccccc1,i,nt,i,nt,i,nt
O=C(Nc1ccc(-c2nc3ccccc3s2)c(OC(=O)c2ccccc2)c1)c1ccccc1,i,nt,i,nt,i,nt
c1ccc(Cc2nnc(-c3ccccc3)o2)cc1,i,i,i,9.6,i,i
Cc1ccc(-c2nc(NC(=O)CSc3cc(C)c4ccccc4n3)ns2)cc1,i,nt,i,nt,nt,nt
O=C(c1ccc(Cl)cc1)C(Cn1cncn1)C(Sc1ccccc1)c1ccccc1 (centres undefined),5.6,nt,i,nt,i,nt
CCOC(=O)CN(Cc1sccc1C)C(=O)Nc1ccc(OCC)cc1,i,nt,i,nt,i,nt
COc1ccc2c(c1OC)C(=O)N1c3ccccc3C(=O)N(c3ccc(F)cc3)C21 (centres undefined),i,i,i,i,nt,11.8
Cc1cc(N2CCN(c3ccc([N+](=O)[O-])c4cccnc34)CC2)c2ccccc2n1,3.5,nt,i,nt,i,nt
COc1ccccc1C(=O)N/C(N)=N/c1nc2ccccc2o1,i,i,i,i,i,15
COc1ccccc1C1C=C(c2ccc(C)cc2)Nc2nnnn21 (centres undefined),i,i,i,i,i,18
Cc1cccc(NC(=O)c2cccnc2)c1,i,i,i,i,i,i
CC(C)(C)C(=O)/C(C#N)=c1\s/c(=C\c2ccncc2)c(=O)n1CCCN1CCOCC1,nt,1.8,nt,nt,i,i
O=C(Nc1ccc2c(c1)nc1n2CCN(Cc2ccccc2)C1)NC1CCCCC1,i,i,i,i,i,19.7
CCOC(=O)CN1C(=O)C(=O)c2cccc(C)c21,i,i,i,i,i,33
N#Cc1ccc(-c2ccccc2)nc1SCC(=O)c1cc2ccccc2oc1=O,i,nt,i,nt,i,nt
N#CC1=C(N)NC(SCc2ccc(F)cc2)=C(C#N)C12CCCCC2,i,i,i,i,i,10
Cc1cc(C)n(-c2nc(NC(C)(C)C)nc(NC(C)(C)C)n2)n1,4.6,nt,i,nt,i,nt
CCOC(=O)CSc1ccc(-c2nc3cc(C)c(C)cc3[nH]2)cn1,i,i,i,i,i,i
Cc1cc(C)c2oc(-c3cccc(NC(=O)c4ccc(F)cc4)c3)nc2c1,i,i,i,i,i,17
O=c1cc(N2CCC(Cc3ccccc3)CC2)[nH]c(=O)n1C1CCCCC1,i,i,i,i,nt,27
Cc1ccc(NC(=S)N/N=C/c2ccc([N+](=O)[O-])s2)cc1,1.6,nt,1.8,nt,i,nt
Cn1cc(C(=O)N/N=C/C(Br)=C/c2ccccc2)ccc1=O,3.6,nt,3.3,nt,i,nt
SMILES,bCat KO growth,HUVEC prolif 384,HCT116 PTEN-null,Fibroblast inh,Phagocytosis inh,H69AR growth 86K
COC(=O)c1ccc(C(=O)OC)c(NC(=O)CN2CCN(c3ccccc3)CC2)c1,i,i,i,i,i,16
CCOc1ccc2nc(N3CCC(C(=O)N4CCN(C(=O)c5ccco5)CC4)CC3)sc2c1,i,i,i,i,i,i
Cc1ccc2cccc(N=Cc3c(C)[nH]n(-c4ccccc4)c3=O)c2n1,2.8,nt,2.5,nt,i,nt
COc1ccccc1C(=O)N(NC(=O)Oc1ccccc1)C(C)(C)C,i,nt,i,nt,i,nt
Cc1cc(Nc2cccc(F)c2)nc(NCc2ccccc2)n1,2.9,nt,1.4,nt,i,nt
CC(=O)Nc1nc(C)nc(-c2ccccc2OC(C)=O)n1,i,i,i,i,i,i
O=C(/C=C/c1ccc(Cl)cc1)c1cccnc1,0.5,i,0.7,25,i,38
C=C1C(=O)[C@@]23[C@H](O)C[C@@H]4C(C)(C)CC[C@H](O)[C@@]4(C)[C@@H]2CC[C@@H]1[C@H]3O,2.1,nt,1.3,nt,nt,nt
Cc1ccc2c3c(c(SCC(=O)Nc4nonc4C)nc2c1)CCCC3,i,i,i,i,i,16.1
COC(=O)C1=C(C)N=c2s/c(=C/c3ccoc3)c(=O)n2C1c1ccccc1 (centres undefined),i,i,i,i,i,i
COc1ccc(-c2noc(Cc3ccccc3OC)n2)cc1,i,i,i,i,i,i
COc1cc(NC(=O)c2cccc(C)c2)c(Cl)cc1[N+](=O)[O-],i,nt,i,nt,i,nt
CCOc1ccc2c(c1)C(=NNC(=O)c1ccncc1)c1cc(OCC)ccc1-2,3.7,nt,2.4,nt,i,nt
CCc1nnc(NC(=O)CSc2nnc(COc3ccccc3)n2-c2ccc(C)cc2)s1,i,i,i,i,i,i
S=c1[nH]nc(COc2ccc(Cl)cc2)o1,i,i,i,i,i,i
CCOC(=O)c1sc(NC(=O)CSc2nc3c(c(=O)n2-c2ccc(F)cc2)SCC3)c(C(=O)OCC)c1C,i,nt,i,nt,nt,nt
O=c1c2ccccc2nnn1CSc1nc2cc(Cl)ccc2c(=O)n1Cc1ccco1,nt,i,nt,i,nt,28
O=C(N/N=C/C=C/c1ccccc1)C1CC1c1ccccc1 (centres undefined),i,i,i,i,nt,26.1
CCCC(=O)Nc1ccc(NC(=O)c2ccco2)c(OC)c1,i,i,i,i,i,nt
CCn1cc(C(=O)Nc2nncs2)c(=O)c2cc(F)c(N3CCN(C(=O)c4ccco4)CC3)cc21,nt,i,nt,i,nt,i
O=C(CN1C(=O)COc2ccccc21)N1CCCc2ccccc21,i,i,i,i,i,i
O=C1CN(C(=O)c2ccccc2)c2ccccc2N1,i,i,i,i,i,i
Cc1ccc(NC(=O)c2cc(-c3cccs3)on2)cc1,i,i,i,i,i,i
CNC(=O)c1nn(-c2ccc(C)cc2)ccc1=O,i,nt,i,nt,i,nt
CCn1c(=N)n(CC(=O)c2cccc([N+](=O)[O-])c2)c2ccccc21,i,nt,i,nt,i,nt
SMILES,bCat KO growth,HUVEC prolif 384,HCT116 PTEN-null,Fibroblast inh,Phagocytosis inh,H69AR growth 86K
COc1ccc(-c2cc(-c3cccs3)c(C#N)c(SCC(=O)NCc3ccccc3OC)n2)cc1,i,i,i,48.6,nt,11.4
COc1ccc(CCn2c(SCC(=O)Nc3cc(C)on3)nc3ccccc3c2=O)cc1OC,i,i,i,i,i,33
O=C(c1ccc2snnc2c1)N1CCCCC1,i,i,i,i,nt,i
CC(Sc1nnc(C2CCCCC2)n1N)C(=O)NCc1ccc2c(c1)OCO2 (centres undefined),i,i,i,i,i,i
O=C(NC1CCCC1)c1sc(=S)n2c1[nH]c(=O)c1ccccc12,i,i,i,i,i,22
O=C(COC(=O)c1ccc([N+](=O)[O-])s1)Nc1ncc(C(F)(F)F)cc1Cl,i,nt,i,nt,i,nt
CCCCn1c(NC(=O)C2CCCCC2)nc2ccccc21,5.2,i,i,i,nt,i
CCc1ccc2[nH]c(=O)c(C(c3nnnn3CC3CCCO3)N3CCCc4ccccc43)cc2c1 (centres undefined),i,i,i,i,i,20.2
